rRNA inh HTS: selective bacterial rRNA inhibition in E. coli | E. coli WT GFP vs humanized-ribosome RFP mutants, fluorescence, 24 h; active compounds read low; DMSO median 0, no signal -100 | GFP signal change (wild-type ribosome), % (test concentration not listed) | 1.6% of 350,000 active | AID 720706;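 active = significant combined selectivity score with lowered wild-type GFP, culture density cut under 30%, mutant RFP and density less affected; inactive = any of these conditions unmet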
S100A4 inh HTS: blocks human S100A4 binding to myosin IIA peptide; AID 652163; inhibition, % at 10.7 µM; 0.14% of 360,000 active; P26447; S100A4/TAMRA-MyoIIA peptide fluorescence polarization;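 active = mean inhibition of at least 70% across replicates, with every replicate also reaching that level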
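Material: S100A4 monomer protein | Medium: HEPES pH 7.2 with CaCl2, KCl, NaCl, DTT, Triton | Reagent: Labelled myosin peptide probe, 5 nM | Doses: One dose per compound | Times: 5 min incubation before reading | Benchmarks: Neutral control DMSO, positive control TFP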
ERAP1 HTS inh: blocks human ERAP1 aminopeptidase activity; Q9NZ08; recombinant ERAP1, Leu-AMC fluorescence, 60 min; inhibition, % at 10.7 µM; 0.15% of 340,000 active; AID 652197;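 active = mean replicate inhibition of at least 30%, or all replicates individually reaching that 30% level; inactive = mean below 30% and not every replicate reaching it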
E-selectin induc: E-selectin induction on HUVECs | HUVEC E-selectin immunofluorescence imaging; normalized: neutral wells 0, TNF-alpha wells 100 | P16581 | 0.37% of 260,000 active | activation, % at 7.58 µM;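 active = mean E-selectin-positive cell signal at least 10% of the positive control, reached in at least 60% of replicates, without over 20% cell loss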
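Assay system: HUVEC, human umbilical vein endothelial cells / Amount: 3,000 HUVEC/well / Controls: TNF-alpha positive control, DMSO neutral control / Compound dosing: single concentration / Medium: EGM-2 over gelatin coat / Evaluation: percent E-selectin-positive cells / Signal: immunofluorescence imaging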
SIRT5 inh: inhibitors of human sirtuin-5 desuccinylase. Purified SirT5, succinyl-peptide AMC, trypsin-coupled fluorescence. 1.1% of 330,000 active. Q9NXA8. inhibition, % at 15 µM; in the data active = inhibition above about 15%
MLL AF4-AF9 inh: blocks AF4 peptide binding to human AF9; P42568; AlphaScreen, biotin-AF4 peptide binding to FLAG-AF9; 0.47% of 350,000 active; inhibition, % at 10 µM;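 active = every replicate reaching a set inhibition limit, whatever the replicate mean, cut at about 25% in these data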
A number is an active result; - = inactive; . = not tested or not shown. This is a sample that favours compounds with a hit; in the whole collection about 3.4% have one here.

SMILES | rRNA inh HTS | S100A4 inh HTS | ERAP1 HTS inh | E-selectin induc | SIRT5 inh | MLL AF4-AF9 inh
O=C(NN1C(=O)NC2(CCCCC2)C1=O)c1cc(F)cc(F)c1 | - | - | - | - | - | -
C[C@H](CO)N1C[C@H](C)[C@H](CN(C)C(=O)Cc2ccccc2)Oc2cc(C3=CCCCC3)ccc2S1(=O)=O | - | - | - | - | 15 | -
COCC(=O)Nc1ccc2c(c1)[C@@H]1C[C@@H](CC(=O)NC3CCCCC3)O[C@@H](CO)[C@@H]1O2 | - | - | - | - | - | -
C[C@H](CO)N1C[C@H](C)[C@H](CN(C)C(=O)Cc2ccccc2)Oc2ncc(C3=CCCCC3)cc2C1=O | - | - | - | - | 21 | -
O=C(CNC(=O)Cc1ccccc1)NCC(=O)N1CCCCC1 | - | - | - | - | - | -
COc1ccccc1C(C[N+](=O)[O-])c1c(N)n(C)c(=O)n(C)c1=O (centres undefined) | -33.5 | - | - | - | - | -
COc1cccc(-c2cn(CC[C@H]3CC[C@H](NC(=O)CC4CC4)[C@H](CO)O3)nn2)c1 | - | - | - | - | - | -
Clc1ccccc1N=C1NN=C(c2cccs2)CS1 | -31.8 | - | - | - | - | -
CN(C)c1ccc(/C=C2\CCC/C(=C\c3ccccc3)C2=O)cc1 | - | - | - | . | - | -
C[C@H]1CN([C@@H](C)CO)S(=O)(=O)c2ccc(C#CC3CC3)cc2O[C@@H]1CN(C)CC1CCOCC1 | - | - | - | - | - | -
Cn1cnc(S(=O)(=O)Nc2ccccc2N2CCOCC2)c1 | - | - | . | . | 15.2 | -
CN1/C(=C\C=N\O)C(C)(C)c2ccccc21 | - | - | - | . | - | -
CC(C)C(=O)N=c1sc2cc(F)cc(F)c2n1C | - | - | - | - | 17 | -
OC(COc1ccc(Br)cc1)CN1CCC(Cc2ccccc2)CC1 (centres undefined) | - | - | - | . | 30 | -
CCCNC(=O)C[C@H]1CC[C@H]2[C@@H](COC[C@@H](O)CN2C(=O)Nc2cccc(Cl)c2)O1 | - | - | - | - | - | -
C[C@@H]1CN([C@H](C)CO)C(=O)c2cc(NS(=O)(=O)c3ccc(F)cc3)ccc2O[C@H]1CN(C)C(=O)Nc1ccc(F)cc1 | - | - | - | - | - | -
CCCN(C)C[C@@H]1Oc2cc(C#CCC3CCCC3)ccc2S(=O)(=O)N([C@@H](C)CO)C[C@H]1C | - | . | . | - | . | .
CO[C@@H]1CN(C)C(=O)c2cc(NS(=O)(=O)c3ccccc3)ccc2OC[C@@H](C)N(C(=O)NC(C)C)C[C@H]1C | - | - | - | - | - | -
C[C@H](CO)N1C[C@H](C)[C@H](CN(C)Cc2ccc(C(F)(F)F)cc2)Oc2ccc(NS(=O)(=O)c3cccs3)cc2C1=O | - | - | - | - | 16 | -
CN(C)C(=O)C[C@@H]1CC[C@@H]2[C@H](COc3ccc(NC(=O)c4ccc(F)c(F)c4)cc3C(=O)N2C)O1 | - | - | - | - | 16 | -
COc1ccc(CN(C)C[C@@H]2Oc3ccc(NC(=O)Nc4ccc(OC)cc4)cc3C(=O)N([C@@H](C)CO)C[C@H]2C)cc1 | - | - | - | - | 19.2 | -
CO[C@@H]1CN(C)C(=O)c2cc(NC(=O)Nc3ccc(F)cc3)ccc2OC[C@@H](C)N(C(=O)c2cnccn2)C[C@H]1C | - | - | - | - | - | -
CCC(=O)N1CC2(C1)[C@@H](c1ccc(-c3ccccc3C)cc1)[C@@H](CO)N2C(=O)CC | - | - | - | - | - | -
N#C[C@H]1[C@@H](c2ccccc2-c2ccc(F)cc2)[C@H](CO)N1C(=O)Cc1ccccc1 | - | - | - | - | - | -
COc1ccc(/C=C/C(=O)Nc2ccccc2C(=O)O)cc1 | -35.5 | - | - | - | - | -
CCc1cccc(NC(=O)CCc2nc3sc4c(c3c(=O)[nH]2)CCCC4)c1 | - | - | - | 84.2 | - | -
